# Shown are actives, neighbours in structure and some others; about 1.9% of the full set was active somewhere.
# UHRF1 MBD2 ctr: blocks human UHRF1 binding to methylated DNA; actives 0.75% (n = 370,000); inhibition, % at 4.4 µM; Q96T88; UHRF1 binding to methylated oligo, TR-FRET; AID 687016; in the data active = inhibition above about 21%;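 also: UHRF1 SRA domain binding a hemimethylated CpG hairpin DNA probe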
# MBD2 DNA inh: MBD2-methylated oligo binding inhibition; Q9UBB5; TR-FRET, MBD2 binding to methylated oligonucleotide; inhibition, % at 4.4 µM; actives 0.31% (n = 370,000); in the data active = inhibition above about 13%
# Target sequence (Q9UBB5 whole entry, looked up): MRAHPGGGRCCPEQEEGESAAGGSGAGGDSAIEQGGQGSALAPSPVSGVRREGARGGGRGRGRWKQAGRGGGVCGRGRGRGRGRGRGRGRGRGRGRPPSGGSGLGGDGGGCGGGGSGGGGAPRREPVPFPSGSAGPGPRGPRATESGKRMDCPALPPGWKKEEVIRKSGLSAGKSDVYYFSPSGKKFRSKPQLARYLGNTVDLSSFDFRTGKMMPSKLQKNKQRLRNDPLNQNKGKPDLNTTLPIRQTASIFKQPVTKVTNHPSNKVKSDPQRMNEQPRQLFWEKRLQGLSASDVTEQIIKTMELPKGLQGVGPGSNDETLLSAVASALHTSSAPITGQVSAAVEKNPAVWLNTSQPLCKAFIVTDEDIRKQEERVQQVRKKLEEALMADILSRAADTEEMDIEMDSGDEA
# TDP2 absorb: TDP2 (human) inhibition, absorbance primary screen; O95551; recombinant TDP2, T5PNP hydrolysis, p-nitrophenol absorbance 415 nm; inhibition, % at 12.8 µM; actives 0.34% (n = 370,000);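 active = inhibition above the mean of all tested compounds plus 3 SD, set per campaign, cut at about 25% in these data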
#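 Evaluation: % inhibition relative to enzyme-containing and enzyme-free wells. Material: recombinant human TDP2. Benchmarks: enzyme-free and DMSO wells. Timing: enzyme reaction with compound for 2 h at 37 °C. Compound dosing: 12.8 µM only. Measured by: p-Nitrophenol epi absorbance. Reagent: T5PNP substrate at 5 mM, a TopII-DNA adduct mimic. Replication: single well per compound.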
# LEDGF integ inh: blocks HIV-1 LEDGF/p75-dependent DNA integration | TR-FRET IN-LEDGF/p75 DNA integration, Eu/Cy5 | inhibition, % at 3.7 µM | actives 0.64% (n = 370,000) | AID 743269;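 active = inhibition above the screen-wide mean plus 3 SD, cut at about 13% in these data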;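 also: signal is the Cy5 over europium emission ratio at 671 and 618 nm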
# Rin1 Abl inh: inhibitors of human Rin1-Abl protein interaction; P00519+Q13671; TR-FRET Rin1/Abl binding, biochemical; inhibition, % at 7.35 µM; actives 0.4% (n = 360,000); AID 588664; in the data active = inhibition above about 5%, passing the limit was not always enough
# TDP2 inh conf: confirmation of human TDP2 inhibitors | actives 22% (n = 1,100) | AID 743263 | recombinant human TDP2, absorbance read-out | shares compounds with TDP2 absorb | inhibition, % at 12.8 µM; in the data active = inhibition above about 25%
# Hits are given with their value; – = inactive; · = not tested or not shown.
SMILES,UHRF1 MBD2 ctr,MBD2 DNA inh,TDP2 absorb,LEDGF integ inh,Rin1 Abl inh,TDP2 inh conf
O=C(CN1CCCCC1)Nc1c2c(nc3ccccc13)N(c1ccccc1)CC2,–,–,45,14,–,–
Cn1c(=O)c2ccccc2n(Cc2ccccc2F)c1=O,–,–,–,–,–,·
OC(c1ccccc1)(c1ccccc1)C1CCN(CCCOc2ccc(Br)cc2)CC1,–,–,–,–,·,·
O=C(Nc1ccc(S(=O)(=O)N2CCCCC2)cc1)C1CC(=O)N(c2ccc(Cl)cc2)C1 (configuration not stated),–,–,24.8,–,–,–
CCc1ccc(S(=O)(=O)Nc2cc(SCC(=O)O)c(O)c3ccccc23)cc1,–,–,51,–,–,35
COc1cc(CNc2ncnc3c2ncn3[C@H]2CN(Cc3ccc(F)cc3)C[C@@H](CO)O2)cc(OC)c1OC,–,–,–,–,–,·
CC(=O)c1cc(OC(=O)N2CCOCC2)ccc1OC(=O)N1CCOCC1,–,–,75,–,–,–
Cc1ccc(Nc2nc(N)nc(CN3CCCCCC3)n2)c(C)c1,–,–,38,–,–,–
O=C(c1cccc(S(=O)(=O)N2CCCCCC2)c1)N1CCN(c2ccccc2F)CC1,–,–,–,–,–,·
CCC(C)N1CCN(S(=O)(=O)c2ccc3ccccc3c2)CC1 (configuration not stated),–,–,32.2,–,–,–
CC1(N2CCCCC2)C(=O)c2ccccc2C1=O,–,–,62,–,–,–
CSc1ccc(/C=N/NC(=O)c2ccc(-n3cnnn3)cc2)cc1,–,–,–,–,–,·
COc1ccc(C(=O)NNC(=O)CSc2nc3c(c(=O)n(C)c(=O)n3C)n2C)cc1,–,–,25,–,–,–
CCCc1nnc(NC(=O)CCC(=O)N2CCCCC2)s1,–,–,26,–,–,–
CC(C)CC(=O)N1CCN(S(=O)(=O)c2ccc3ccccc3c2)CC1,–,–,–,–,–,·
CN(C)c1ccc(C(=O)NCC2CCN(C(=O)C(=O)c3cccs3)CC2)cc1,–,–,–,–,·,·
O=C(NCc1cccs1)O[C@H]1CC[C@@]23CCCN2C(=O)CCC[C@H]3C1,–,–,–,–,·,·
Cc1ccc(S(=O)(=O)N(C)C[C@@H]2OCCCC[C@H](C)Oc3ccc(NC(=O)Nc4ccc(F)cc4)cc3C(=O)N([C@H](C)CO)C[C@H]2C)cc1,–,–,–,–,–,·
O=C(CSc1ccccn1)Nc1ccc2c(c1)OCCO2,–,–,–,–,–,·
O=C(Nc1cccc(C(F)(F)F)c1)OC1CC2CC1[C@H]1CCCCN1[C@H]2Cc1ccccc1 (some centres not stated),–,–,–,–,·,·
OC(CNCc1ccc(Cl)cc1)COc1ccccc1 (configuration not stated),–,–,25,–,–,–
O=c1cc(NC2CCCCC2)[nH]c(=O)[nH]1,–,–,–,–,–,·
O=C(NCc1cccc2ccccc12)C1CCCN(c2nc3ccccc3o2)C1 (configuration not stated),–,–,–,–,·,·
COC(=O)[C@@]12CCCCC3=C1N(CCC3)C(=O)[C@H]2CC(=O)NCC1CCCCC1,–,–,–,–,·,·
O=C(NCc1ccc2c(c1)OCO2)C(=O)NCC1OCCN1S(=O)(=O)c1ccc(Cl)cc1 (configuration not stated),–,–,37,–,–,–
SMILES,UHRF1 MBD2 ctr,MBD2 DNA inh,TDP2 absorb,LEDGF integ inh,Rin1 Abl inh,TDP2 inh conf
Cc1ccc(NC(=O)CSCc2cc(=O)n3ccsc3n2)c(C)c1,–,–,33,–,–,–
O=C(Nc1nc2ncccn2c1-c1ccccc1)C1CC1,–,–,–,–,·,·
CC(=O)N(C1=C(N)C(=O)c2ccccc2C1=O)c1ccccc1,–,–,29.4,–,–,–
CN1CCC(C)(C(=O)Nc2cccc(Oc3ccccc3)c2)C1 (configuration not stated),–,–,81.4,–,–,–
S=C(N/N=C/c1ccc2c(c1)OCO2)NC1CC2CCC1C2 (configuration not stated),–,–,26,–,–,–
Fc1cccc(Cl)c1/C=N/Nc1ccccn1,–,–,–,–,–,·
COc1cc(/C=N/Nc2ccccc2)ccc1O,–,–,–,–,–,·
O=C(C1=C(O)C(=O)N(CC2CCCO2)C1c1cccc(O)c1)c1ccco1 (configuration not stated),–,–,27,–,–,–
Cc1nc2ccccc2n1CCC(=O)O,–,–,–,–,–,·
Cc1ccc(CN2CCCCC(NC(=O)c3cccc([N+](=O)[O-])c3)C2=O)cc1 (configuration not stated),–,–,–,–,·,·
O=C(NCC(c1ccco1)N1CCOCC1)c1c(F)cccc1F (configuration not stated),–,–,24.9,–,–,–
S=C(NCc1ccccc1)NCc1cccc(Cl)c1,–,–,–,–,–,·
CCOC(=O)C1CCCN(C(=O)c2cc3c(=O)n(C)c4ccccc4c3n2C)C1 (configuration not stated),–,–,40.5,–,–,–
COc1ccc(Cc2nnc(SCC(=O)NC(C)c3ccccc3)o2)cc1 (configuration not stated),–,–,72,–,–,–
C=CCn1c(N)c(C(=O)NCC2CCCO2)c2nc3ccccc3nc21 (configuration not stated),–,–,35,–,–,–
COC(=O)c1c(Cl)c2n3ccccc3c(C)c(-c3ccccc3)c-2c1C(=O)OC,–,–,32.0,–,–,–
Cc1ccc(-n2nc3c(c2NC(=O)C2CC2)CS(=O)(=O)C3)cc1,–,–,26.7,–,–,–
CN(C)c1cccc(C(=O)OCC(=O)N(Cc2ccccc2)C2CCS(=O)(=O)C2)c1 (configuration not stated),–,–,38,–,–,–
COc1cccc(C(=O)N2CCC(Oc3cccnc3)CC2)c1,–,–,–,–,·,·
COC(=O)c1noc(C)c1-c1ccnn1C(=O)c1ccc(C)cc1,–,–,25,–,–,–
CC1=C(C(=O)N2CCOCC2)CC(CC(=O)NCc2cccc3ccccc23)C(=O)N1CCCN1CCCC1=O (configuration not stated),–,–,–,–,–,·
CCOc1ccc(NC(=O)CN(C)C(=O)c2ccccc2OCc2c(C)noc2C)cc1OCC,–,–,25.6,–,–,–
O=C(COC(=O)CCc1nc2ccccc2c(=O)[nH]1)Nc1c(Cl)cccc1C(F)(F)F,–,–,57.4,–,–,–
O=C(C1CCCO1)N1CCN(C2=Nc3ccccc3Sc3ccccc32)CC1 (configuration not stated),–,–,–,–,·,·
CC1(C)c2cc(O)ccc2OC1N1CCOCC1 (configuration not stated),–,–,25.4,–,–,–
CCOCCCNC(=O)Cn1cc2c(n1)-c1c(oc(C(=O)N3CCCC3)c1C)CC2,–,–,38,–,–,–
S=c1[nH]nc(-c2cc(-c3ccccc3)n[nH]2)n1/N=C/C=C/c1ccco1,–,–,–,–,–,·
CCOC(=O)C1CCN(S(=O)(=O)c2cc(C(=O)N3CCCCC3)ccc2OC)CC1,–,–,25.1,–,–,–

# Screens deposited in PubChem by The Scripps Research Institute Molecular Screening Center.
